Assay results taken from ChEMBL document CHEMBL4177645, “Exploration of multi-target potential of chromen-4-one based compounds in Alzheimer's disease: Design, synthesis and biological evaluations” (Bioorg Med Chem, 2017).
Calls of active or inactive are those of the source. The calls are words filed in the database; no cut-off is given here.

What was measured:
Acetylcholinesterase = molecular target: T1, Acetylcholinesterase (Rattus norvegicus, UniProt P37136); assay: Inhibition of rat brain AChE using acetylthiocholine iodide as substrate by spectroscopic method
T1 sequence (P37136 whole entry): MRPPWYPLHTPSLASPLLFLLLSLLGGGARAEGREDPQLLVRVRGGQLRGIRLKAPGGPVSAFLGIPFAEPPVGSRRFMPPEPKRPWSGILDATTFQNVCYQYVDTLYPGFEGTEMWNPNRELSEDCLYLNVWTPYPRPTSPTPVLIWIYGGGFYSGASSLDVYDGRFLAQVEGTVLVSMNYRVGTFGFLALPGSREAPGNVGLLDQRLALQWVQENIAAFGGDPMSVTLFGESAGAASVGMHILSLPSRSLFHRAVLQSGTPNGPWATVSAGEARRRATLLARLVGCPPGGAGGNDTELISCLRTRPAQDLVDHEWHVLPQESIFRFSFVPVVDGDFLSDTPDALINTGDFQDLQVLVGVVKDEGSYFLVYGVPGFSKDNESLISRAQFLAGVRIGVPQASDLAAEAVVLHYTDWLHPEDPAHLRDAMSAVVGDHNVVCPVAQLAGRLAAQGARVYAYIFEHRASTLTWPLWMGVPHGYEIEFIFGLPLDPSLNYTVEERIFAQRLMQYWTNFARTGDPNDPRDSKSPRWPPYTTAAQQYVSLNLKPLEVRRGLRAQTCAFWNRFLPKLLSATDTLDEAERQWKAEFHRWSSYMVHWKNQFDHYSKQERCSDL

[1] = Anti-glycosylation activity using BSA assessed as inhibition of AGE formation measured after 30 hrs by fluorescence spectrophotometric method; assay type: functional
In short: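 Glucose-mediated glycation of protein with fluorescent AGE read-out at 370 nm excitation / 440 nm emission. Test compounds dissolved in DMSO at different concentrations. Aminoguanidine positive control. Run in triplicate.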

Mus musculus [2] = assay: Reversal of scopolamine-induced memory impairment in Swiss albino mouse assessed as attenuation of scopolamine-induced amnesia at 2 mg/kg, ip administered 30 mins prior to scopolamine challenge measured on day 4 by Morris water maze test; assay type: functional, organism-based
In short: (§1)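 Swiss albino mice of either sex (20–25 g), five per group. Scopolamine 0.5 mg/kg; agent (2, 5, 10 mg/kg, i.p.) given 30 min before scopolamine ahead of each of the first four trials. Morris water maze: escape latency on days 1–4, time in target quadrant on day 5. Vehicle 10% DMSO. Mean ± SD, two-way ANOVA with Tukey test.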

Mus musculus [3] = assay: Antialzheimer activity in Swiss albino mouse brain assessed as reversal of scopolamine-induced […] level at 5 mg/kg, ip (reference value: 26.51 +/- 0.79 nM/mg); assay type: functional
In short: (§2)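 Swiss albino mice of either sex (20–25 g), five per group, given scopolamine 0.5 mg/kg with test agent i.p. 30 min before scopolamine. After the water maze protocol, cortex and hippocampus were homogenized in ice-cold phosphate buffer pH 7.4 and spun 14,500 rpm, 15 min, 4 °C. Supernatant used for TBARS (Ohkawa) or reduced GSH (Beutler). Mean ± SD.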

Mus musculus [4] = assay: Antialzheimer activity in Swiss albino mouse brain assessed as reversal of scopolamine-induced […] assessed per mg protein at 5 mg/kg, ip (reference value: 1.25 +/- 0.04 nM/min/mg) by spectrophotometric analysis; assay type: functional
Mus musculus [5] = assay: Antialzheimer activity in Swiss albino mouse brain assessed as reversal of scopolamine-induced […] assessed per mg protein at 10 mg/kg, ip (reference value: 1.25 +/- 0.04 nM/min/mg) by spectrophotometric analysis; assay type: functional
Mus musculus [6] = assay: Reversal of scopolamine-induced memory impairment in Swiss albino mouse assessed as attenuation of scopolamine-induced […] time at 2 to 10 mg/kg, ip administered 30 mins prior to scopolamine challenge measured on day 4 by Morris water maze test; assay type: functional, organism-based; in short: as §1
[7] = molecular target: T2, Acetylcholinesterase (Rattus norvegicus) (UniProt P37136); assay: Mixed type inhibition of rat brain AChE at 0.01 to 0.1 uM using increasing concentration acetylthiocholine iodide as substrate by Lineweaver-Burk plot analysis
T2 sequence (whole entry): T1 sequence (P37136 whole entry)

Mus musculus [8] = assay: Reversal of scopolamine-induced memory impairment in Swiss albino mouse assessed as attenuation of scopolamine-induced decreased time spent in target quadrant at 2 to 10 mg/kg, ip administered 30 mins prior to scopolamine challenge measured on day 5 by Morris water maze test
Mus musculus [9] = assay: Antialzheimer activity in Swiss albino mouse brain assessed as reversal of scopolamine-induced reduction in GSH levels at 5 mg/kg, ip (reference value: 21.3 +/- 0.81); assay type: functional; in short: as §2
[10] = molecular target: T2, Acetylcholinesterase (Rattus norvegicus); assay: Potency index, ratio of donepezil IC50 to compound IC50 for inhibition of rat brain AChE
Mus musculus [11] = assay: Antialzheimer activity in Swiss albino mouse brain assessed as reversal of scopolamine-induced reduction in GSH levels at 10 mg/kg, ip (reference value: 21.3 +/- 0.81); assay type: functional; in short: as §2
Mus musculus [12] = assay: Antialzheimer activity in Swiss albino mouse brain assessed as reversal of scopolamine-induced […] level at 10 mg/kg, ip (reference value: 26.51 +/- 0.79 nM/mg); assay type: functional; in short: as §2

Q: Which IC50 (Acetylcholinesterase) does the source give for `COc1cc(-c2cc(=O)c3ccc(O)cc3o2)cc(OC)c1OC` here?
A: The IC50 was 0.0442 µM.

Q: And the IC50 [1]?
A: Its IC50 is 51.4 µM.

Q: Which IC50 (Acetylcholinesterase) does the source give for `COc1ccc(-c2cc(=O)c3ccc(O)cc3o2)cc1` here?
A: The IC50 was 0.035 µM.

Q: And the IC50 [1]?
A: Its IC50 is 42 µM.

Q: For `COc1ccc(-c2cc(=O)c3ccc(OCCCCN4CCC(C)CC4)cc3o2)cc1`, which IC50 (Acetylcholinesterase) is on record?
A: Its IC50 is 0.0135 µM.

Q: And the IC50 [1]?
A: The IC50 was 48.2 µM.

Q: What does the source list for `COc1ccc(-c2cc(=O)c3ccc(OCCCN4CCC(C)CC4)cc3o2)cc1`?
A: IC50 (Acetylcholinesterase): 0.0077 µM; IC50 [1]: 42.6 µM

Q: Which Activity (Mus musculus [2]) does the source give for `COc1cc2c(cc1OC)C(=O)C(CC1CCN(Cc3ccccc3)CC1)C2` (centres undefined) here?
A: The Activity was “Active”.

Q: For `COc1ccc(-c2cc(=O)c3ccc(O)cc3o2)cc1OC`, which IC50 (Acetylcholinesterase) is on record?
A: The IC50 was 0.0373 µM.

Q: What about the IC50 [1] of the same compound?
A: Its IC50 is 47.4 µM.

Q: What does the source list for `COc1ccc(-c2cc(=O)c3ccc(OCCCN4CCC(C)CC4)cc3o2)cc1OC`?
A: IC50 (Acetylcholinesterase): 0.00648 µM; IC50 [1]: 47.7 µM

Q: Which IC50 [1] does the source give for `N=C(N)NN` [PIMAGEDINE] here?
A: Its IC50 is 40.1 µM.

Q: Which results are given for `COc1cc(-c2cc(=O)c3ccc(OCCCN4CCC(C)CC4)cc3o2)cc(OC)c1OC`?
A: IC50 (Acetylcholinesterase): 0.00612 µM; IC50 [1]: 41.8 µM

Q: Which IC50 (Acetylcholinesterase) does the source give for `COc1ccc(-c2cc(=O)c3ccc(OCCCCCN4CCC(C)CC4)cc3o2)cc1` here?
A: Its IC50 is 0.0156 µM.

Q: And the IC50 [1]?
A: The IC50 was 55.1 µM.

Q: With `COc1ccc(-c2cc(=O)c3ccc(OCCN4CCC(C)CC4)cc3o2)cc1OC` as the compound, how does the IC50 (Acetylcholinesterase) read?
A: The IC50 was 0.00677 µM.

Q: And the IC50 [1]?
A: The IC50 was 42.1 µM.

Q: With `COc1cc(-c2cc(=O)c3ccc(OCCN4CCC(C)CC4)cc3o2)cc(OC)c1OC` as the compound, how does the Activity (Mus musculus [3]) read?
A: Its Activity is 20.14 nM/mg.

Q: And the IC50 (Acetylcholinesterase)?
A: Its IC50 is 0.00587 µM.

Q: What about the Activity (Mus musculus [4]) of the same compound?
A: Its Activity is 0.97 nmol/min/mg.

Q: What about the Activity (Mus musculus [5]) of the same compound?
A: The Activity was 0.85 nmol/min/mg.

Q: And the IC50 [1]?
A: Its IC50 is 37.1 µM.

Q: And the Activity (Mus musculus [6])?
A: Its Activity is “Active”.

Q: And the inhibition [7]?
A: The inhibition was “Active”.

Q: And the Activity (Mus musculus [8])?
A: The Activity was “Active”.

Q: What about the Activity (Mus musculus [9]) of the same compound?
A: Its Activity is 31.7 nM/mg.

Q: And the Ratio IC50 [10]?
A: Its Ratio IC50 is 2.

Q: What about the Activity (Mus musculus [11]) of the same compound?
A: The Activity was 36.8 nM/mg.

Q: And the Activity (Mus musculus [12])?
A: Its Activity is 17.6 nM/mg.

Q: What does the source list for `COc1ccc(-c2cc(=O)c3ccc(OCCCCCCN4CCC(C)CC4)cc3o2)cc1`?
A: IC50 (Acetylcholinesterase): 0.0481 µM; IC50 [1]: 57.2 µM
